Data reported in ChEMBL document CHEMBL3044673, “Design, synthesis and insecticidal activity of novel phenylpyrazoles containing a 2,2,2-trichloro-1-alkoxyethyl moiety” (2010).

What was measured:
Assay type in all cases: functional
[1] = test system: Culex pipiens pallens; assay: Insecticidal activity against Culex pipiens pallens (mosquito) assessed as insect mortality at 100 ug/kg measured 1 day post compound treatment; conditions: for mortality at 0.1 mg/kg: Culex pipiens, 24 h
Method in brief: (§1)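 Fourth-instar Culex pipiens pallens larvae, 20 per test, were laboratory-reared and placed in 100 mL of test solution made by adding 1 mL of compound dilution to 99 mL of water. Tests were held at 25±1 °C, percentage mortality was scored 1 day after treatment, and each test was run three times.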

[2] = test system: Plutella xylostella; assay: Insecticidal activity against Plutella xylostella (diamondback moth) grown on compound pre-treated fresh cabbage leaves assessed as insect mortality at 5 mg/kg measured 3 days post compound treatment by leaf-dip method; conditions: for mortality at 5 mg/kg: Plutella xylostella; for mortality: 5 mg/kg
Method in brief: (§2)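 Leaf-dip stomach-toxicity assay on laboratory-reared diamondback moth. Test solutions came from a 200 mg L^-1 stock in dimethylformamide, diluted with water containing TW-20. Control leaves were treated with water and dimethylformamide. Tests were held at 25±1 °C, percentage mortality was scored 3 days after treatment, and each treatment was run three times.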

[3] = test system: Plutella xylostella; assay: Insecticidal activity against Plutella xylostella (diamondback moth) grown on compound pre-treated fresh cabbage leaves assessed as insect mortality at 200 mg/kg measured 3 days post compound treatment by leaf-dip method; method in brief: as §2
[4] = test system: Aphis craccivora; assay: Insecticidal activity against Aphis craccivora (cowpea aphid) infested tender soybean shoots exposed to 25 mg/kg test compound solution assessed as insect mortality measured 24 hr post compound treatment
Method in brief: (§3)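 Soybean tender shoots carrying 60 aphids were dipped in test solutions. Solutions were made from a 200 mg L^-1 stock in dimethylformamide, diluted with water containing TW-20. Insects were laboratory-reared, tests were held at 25±1 °C, and mortality was scored.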

[5] = test system: Plutella xylostella; assay: Insecticidal activity against Plutella xylostella (diamondback moth) grown on compound pre-treated fresh cabbage leaves assessed as insect mortality at 25 mg/kg measured 3 days post compound treatment by leaf-dip method; conditions: for mortality at 25 mg/kg: Plutella xylostella; method in brief: as §2
[6] = test system: Plutella xylostella; assay: Insecticidal activity against Plutella xylostella (diamondback moth) grown on compound pre-treated fresh cabbage leaves assessed as insect mortality at 10 mg/kg measured 3 days post compound treatment by leaf-dip method; conditions: for mortality at 10 mg/kg: Plutella xylostella; for mortality: 10 mg/kg; method in brief: as §2
[7] = test system: Aphis craccivora; assay: Insecticidal activity against Aphis craccivora (cowpea aphid) infested tender soybean shoots exposed to 200 mg/kg test compound solution assessed as insect mortality measured 24 hr post compound treatment; method in brief: as §3
[8] = test system: Aphis craccivora; assay: Insecticidal activity against Aphis craccivora (cowpea aphid) infested tender soybean shoots exposed to 10 mg/kg test compound solution assessed as insect mortality measured 24 hr post compound treatment; conditions: for mortality at 10 mg/kg: Aphis craccivora, 24 h; method in brief: as §3
[9] = test system: Plutella xylostella; assay: Insecticidal activity against Plutella xylostella (diamondback moth) grown on compound pre-treated fresh cabbage leaves assessed as insect mortality at 50 mg/kg measured 3 days post compound treatment by leaf-dip method; method in brief: as §2
[10] = test system: Plutella xylostella; assay: Insecticidal activity against Plutella xylostella (diamondback moth) grown on compound pre-treated fresh cabbage leaves assessed as insect mortality at 100 mg/kg measured 3 days post compound treatment by leaf-dip method; method in brief: as §2
[11] = test system: Aphis craccivora; assay: Insecticidal activity against Aphis craccivora (cowpea aphid) infested tender soybean shoots exposed to 50 mg/kg test compound solution assessed as insect mortality measured 24 hr post compound treatment; method in brief: as §3
[12] = test system: Culex pipiens pallens; assay: Insecticidal activity against Culex pipiens pallens (mosquito) assessed as insect mortality at 50 ug/kg measured 1 day post compound treatment; conditions: 24 h; method in brief: as §1
[13] = test system: Aphis craccivora; assay: Insecticidal activity against Aphis craccivora (cowpea aphid) infested tender soybean shoots exposed to 5 mg/kg test compound solution assessed as insect mortality measured 24 hr post compound treatment; conditions: for mortality at 5 mg/kg: Aphis craccivora, 24 h; for mortality: 5 mg/kg; method in brief: as §3
[14] = test system: Aphis craccivora; assay: Insecticidal activity against Aphis craccivora (cowpea aphid) infested tender soybean shoots exposed to 100 mg/kg test compound solution assessed as insect mortality measured 24 hr post compound treatment; method in brief: as §3
[15] = test system: Aphis craccivora; assay: Insecticidal activity against Aphis craccivora (cowpea aphid) infested tender soybean shoots exposed to 2.5 mg/kg test compound solution assessed as insect mortality measured 24 hr post compound treatment; conditions: for mortality at 2.5 mg/kg: Aphis craccivora, 24 h; method in brief: as §3
[16] = test system: Plutella xylostella; assay: Insecticidal activity against Plutella xylostella (diamondback moth) grown on compound pre-treated fresh cabbage leaves assessed as insect mortality at 2.5 mg/kg measured 3 days post compound treatment by leaf-dip method; method in brief: as §2
[17] = test system: Culex pipiens pallens; assay: Insecticidal activity against Culex pipiens pallens (mosquito) assessed as insect mortality at 25 ug/kg measured 1 day post compound treatment; conditions: 24 h; method in brief: as §1
[18] = test system: Culex pipiens pallens; assay: Insecticidal activity against Culex pipiens pallens (mosquito) assessed as insect mortality at 10 ug/kg measured 1 day post compound treatment; conditions: 24 h; method in brief: as §1
[19] = test system: Culex pipiens pallens; assay: Insecticidal activity against Culex pipiens pallens (mosquito) assessed as insect mortality at 5 ug/kg measured 1 day post compound treatment; conditions: 24 h; method in brief: as §1

Structure (SMILES) | mortality at 0.1 mg/kg [1] | mortality at 5 mg/kg [2] | mortality at 200 mg/kg [3] | mortality at 25 mg/kg [4] | mortality at 25 mg/kg [5] | mortality at 10 mg/kg [6] | mortality at 200 mg/kg [7] | mortality at 10 mg/kg [8] | mortality at 50 mg/kg [9] | mortality at 100 mg/kg [10] | mortality at 50 mg/kg [11] | mortality at 0.05 mg/kg [12] | mortality at 5 mg/kg [13] | mortality at 100 mg/kg [14] | mortality at 2.5 mg/kg [15] | mortality at 2.5 mg/kg [16] | mortality at 0.025 mg/kg [17] | mortality at 0.01 mg/kg [18] | mortality [1] | further results
CC[S+]([O-])c1c(C#N)nn(-c2c(Cl)cc(C(F)(F)F)cc2Cl)c1NC(OCCCl)C(Cl)(Cl)Cl (configuration not stated) | 100% | 0% | 100% | 100% | 46% | 32% | 100% | 48% | 100% | 100% | 100% | 0% | 0% | 100% | – | – | – | – | – | –
CC[S+]([O-])c1c(C#N)nn(-c2c(Cl)cc(C(F)(F)F)cc2Cl)c1NC(OCCF)C(Cl)(Cl)Cl (configuration not stated) | 100% | 0% | 100% | 100% | 46% | 30% | 100% | 100% | 91% | 100% | 100% | 20% | 73% | 100% | 43% | – | – | – | – | –
CCOC(Nc1c([S+]([O-])CC)c(C#N)nn1-c1c(Cl)cc(C(F)(F)F)cc1Cl)C(Cl)(Cl)Cl (configuration not stated) | 100% | 29% | 100% | 100% | 100% | 72% | 100% | 100% | 100% | 100% | 100% | 100% | 81% | 100% | 0% | 0% | 40% | – | – | –
CC[S+]([O-])c1c(C#N)nn(-c2c(Cl)cc(C(F)(F)F)cc2Cl)c1NC(OC)C(Cl)(Cl)Cl (configuration not stated) | 100% | – | 100% | 96% | 31% | 0% | 100% | 87% | 86% | 100% | 100% | 100% | 76% | 100% | 0% | – | 0% | – | – | –
CCOC(Nc1c([S+](C)[O-])c(C#N)nn1-c1c(Cl)cc(C(F)(F)F)cc1Cl)C(Cl)(Cl)Cl (configuration not stated) | 100% | 63% | 100% | 100% | 100% | 85% | 100% | 85% | 100% | 100% | 100% | 100% | 63% | 100% | 0% | 0% | 30% | – | – | –
CCCOC(Nc1c(SCC)c(C#N)nn1-c1c(Cl)cc(C(F)(F)F)cc1Cl)C(Cl)(Cl)Cl (configuration not stated) | 100% | – | 100% | 53% | 58% | 17% | 95% | 0% | 89% | 100% | 85% | 100% | – | 90% | – | – | 100% | 100% | – | mortality at 0.005 mg/kg [19]: 50%
CCOC(Nc1c(SCC)c(C#N)nn1-c1c(Cl)cc(C(F)(F)F)cc1Cl)C(Cl)(Cl)Cl (configuration not stated) | 100% | – | 100% | 35% | 44% | 18% | 90% | 0% | 96% | 100% | 75% | 100% | – | 86% | – | – | 100% | 100% | – | mortality at 0.005 mg/kg [19]: 0%
CSc1c(C#N)nn(-c2c(Cl)cc(C(F)(F)F)cc2Cl)c1NC(OCCCl)C(Cl)(Cl)Cl (configuration not stated) | 100% | 87% | 100% | 98% | 100% | 100% | 100% | 73% | 100% | 100% | 100% | 100% | 69% | 100% | 62% | 62% | 100% | 100% | – | mortality at 0.005 mg/kg [19]: 20%
CSc1c(C#N)nn(-c2c(Cl)cc(C(F)(F)F)cc2Cl)c1NC(OCCF)C(Cl)(Cl)Cl (configuration not stated) | 100% | 81% | 100% | 74% | 100% | 89% | 100% | 62% | 100% | 100% | 100% | 100% | 28% | 100% | 0% | 34% | 100% | 40% | – | –
C[S+]([O-])c1c(C#N)nn(-c2c(Cl)cc(C(F)(F)F)cc2Cl)c1NC(OCCF)C(Cl)(Cl)Cl (stereo in doubt; 7d-1) | – | – | – | – | – | – | – | – | – | – | – | – | – | – | – | – | – | – | 20% | mortality [2]: 56%; mortality ([15]; 2.5 mg/kg): 43%; mortality ([5]; 25 mg/kg): 92%; mortality [6]: 77%; mortality [13]: 72%
C[S+]([O-])c1c(C#N)nn(-c2c(Cl)cc(C(F)(F)F)cc2Cl)c1NC(OCCF)C(Cl)(Cl)Cl (stereo in doubt; 7d-2) | – | 54% | 100% | 100% | 89% | 76% | 100% | 100% | 100% | 100% | 100% | – | 70% | 100% | 46% | 0% | – | – | 50% | –
C[S+]([O-])c1c(C#N)nn(-c2c(Cl)cc(C(F)(F)F)cc2Cl)c1NC(OCCCl)C(Cl)(Cl)Cl (stereo in doubt; 7e-1) | – | – | – | – | – | – | – | – | – | – | – | 40% | – | – | – | – | – | – | 100% | mortality [2]: 60%; mortality [6]: 81%; mortality ([8]; 10 mg/kg): 96%; mortality [13]: 61%
C[S+]([O-])c1c(C#N)nn(-c2c(Cl)cc(C(F)(F)F)cc2Cl)c1NC(OCCCl)C(Cl)(Cl)Cl (stereo in doubt; 7e-2) | – | 56% | 100% | 100% | 100% | 79% | 100% | 100% | 100% | 100% | 100% | – | 68% | 100% | 0% | 0% | – | – | 50% | –
